Data set [1] deals with Gastric mucosa. In words: Antioxidant activity in gastric mucosal tissue in Wistar rat assessed as increase in SOD level at 20 mg/kg, po. Type of data set: functional, organism-based. Put shortly: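 Gastric tissue from fasted rats (dosed orally once daily for 3 days in 0.3% Na CMC) homogenized in cold PBS pH 7.4, centrifuged 1000 rpm, 10 min, 4 °C; protein by Bradford; SOD measured in supernatant per reported procedure.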

Data set [2] has as its system Rattus norvegicus. Description: Anti-inflammatory activity in carrageenan-induced paw edema Wistar rat model assessed as swelling thickness of paw at 5 mg/kg, po measured after 4 hrs by digital vernier caliper (reference value: 8.36 +/- 0.78 millimeter). It is filed as functional.
Data set [3] is described as follows: Toxicity in fasting Wistar rat assessed as ulcer index at 10 mg/kg, po via gavage treated for 3 days consecutively by H and E staining based analysis (reference value: 0). Type of data set: organism-based. The conditions noted are these: in vivo, 72 h, time 3 day. An outline of the steps: (§1)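 Fasted rats, n = 6/group, gavaged once daily for 3 days in 0.3% Na CMC (vehicle control 0.3% CMC); killed under anaesthesia 6 h after day-3 dose; stomachs saline-washed, mucosa examined with hand lens; ulcer score, index and % ulceration by reported scoring; some stomachs formalin-fixed, H&E stained.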

The subject of data set [4] is Rattus norvegicus. In words: Anti-inflammatory activity in arachidonic acid-induced paw edema Wistar rat model assessed as protection against swelling thickness of paw at 5 mg/kg, po measured after 1 hr by digital vernier caliper (reference value: 0 %). It is filed as functional.
Data set [5] in a line: Toxicity in fasting Wistar rat assessed as ulcer index at 20 mg/kg, po via gavage treated for 3 days consecutively by H and E staining based analysis (reference value: 0). Type of data set: organism-based. The settings on record: in vivo, 72 h, time 3 day. An outline of the steps:
as §1

Data set [6] in a line: Acute toxicity in female Wistar rat assessed as drug tolerance up to 500 mg/kg, po measured for 14 days. Type of data set: organism-based. The conditions noted are these: in vivo, 336 h, time 14 day. An outline of the steps:
(§2)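 Followed OECD 423 guideline in healthy female Wistar rats weighing 200–250 g. Animals were housed at 25 ± 2 °C and 45–60% RH on a 12 h light/dark cycle, with free access to water and food.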

For data set [7], the target named is T1, Polyunsaturated fatty acid 5-lipoxygenase (Homo sapiens, UniProt P09917).
T1 sequence (P09917 whole entry): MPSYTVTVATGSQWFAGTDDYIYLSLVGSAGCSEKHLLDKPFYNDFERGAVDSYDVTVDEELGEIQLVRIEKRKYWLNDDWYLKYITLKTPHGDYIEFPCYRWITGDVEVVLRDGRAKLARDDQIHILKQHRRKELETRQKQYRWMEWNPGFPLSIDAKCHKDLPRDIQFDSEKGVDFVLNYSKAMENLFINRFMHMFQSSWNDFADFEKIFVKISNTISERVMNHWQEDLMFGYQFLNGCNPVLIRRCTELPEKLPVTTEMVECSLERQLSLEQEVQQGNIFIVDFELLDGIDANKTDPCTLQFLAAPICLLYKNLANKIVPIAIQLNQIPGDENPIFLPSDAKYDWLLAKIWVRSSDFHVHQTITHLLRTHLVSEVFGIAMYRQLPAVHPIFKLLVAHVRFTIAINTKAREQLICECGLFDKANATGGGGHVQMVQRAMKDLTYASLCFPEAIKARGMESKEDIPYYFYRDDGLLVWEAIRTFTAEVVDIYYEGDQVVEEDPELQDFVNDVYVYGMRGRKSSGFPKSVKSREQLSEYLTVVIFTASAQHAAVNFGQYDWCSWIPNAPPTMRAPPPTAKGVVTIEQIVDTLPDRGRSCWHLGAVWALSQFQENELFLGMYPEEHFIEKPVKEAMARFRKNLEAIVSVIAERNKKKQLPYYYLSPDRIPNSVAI
In words: Inhibition of 5-LOX (unknown origin) using arachidonic acid as substrate preincubated for 5 mins followed by substrate addition measured after 10 mins by spectrophotometry.

The test system of data set [8] is Rattus norvegicus. Description: Anti-inflammatory activity in carrageenan-induced paw edema Wistar rat model assessed as swelling thickness of paw at 10 mg/kg, po measured immediately by digital vernier caliper (reference value: 3.48 +/- 0.21 millimeter). It is filed as functional.
Data set [9] is described as follows: Toxicity in Wistar rat assessed as change in serum ALT level at 20 mg/kg, po. Type of data set: organism-based. The conditions noted are these: in vivo. An outline of the steps: (§3)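 Rats dosed orally in 0.3% Na CMC; retro-orbital blood clotted at room temperature, serum separated at 2000 rpm, 20 min, 4 °C; ALT, AST, creatinine and urea by commercial kits; n = 6 per group, mean ± SD; Tukey test after repeated-measures one-way ANOVA.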

Data set [10] can be described thus: Acute toxicity in female Wistar rat assessed as animal mortality up to 500 mg/kg, po measured for 14 days. It is filed as organism-based. The settings on record: in vivo, 336 h, time 14 day. Put shortly: as §2
Data set [11] is described as follows: Toxicity in Wistar rat assessed as change in serum urea level at 20 mg/kg, po. Type of data set: organism-based. The settings on record: in vivo. An outline of the steps:
as §3

In data set [12] the test system is Gastric mucosa. Description: Antioxidant activity in gastric mucosal tissue in Wistar rat assessed as increase in GSH level at 20 mg/kg, po. It is filed as functional, organism-based. Put shortly: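 Fasted rats (n = 6/group) gavaged once daily for 3 days in 0.3% Na CMC and sacrificed 6 h after the final dose. Randomly chosen stomachs homogenized in cold PBS pH 7.4 and centrifuged at 1000 rpm for 10 min at 4 °C. Supernatant protein measured by Bradford assay; GSH and nitrate then measured by reported methods.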

The test system of data set [13] is Rattus norvegicus. In words: Anti-inflammatory activity in carrageenan-induced paw edema Wistar rat model assessed as swelling thickness of paw at 5 mg/kg, po measured after 5 hrs by digital vernier caliper (reference value: 8.47 +/- 0.32 millimeter). Type of data set: functional.
For data set [14], the system named is Rattus norvegicus. Description: Cardio-protective activity in ISO-treated Wistar rat assessed as decrease in serum cTn-I level at 20 mg/kg, po by ELISA. It is filed as functional, organism-based. Put shortly: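 ISO 100 mg kg−1 s.c. rat model, oral treatment after ISO, n = 6 per group; serum from retro-orbital blood (4000 rpm, 4 °C, 10 min); cTn-I by commercial kit; mean ± SD.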

Data set [15] is described as follows: Tmax in male Wistar rat at 10 mg/kg, po measured up to 24 hrs by HPLC analysis. Type of data set: ADME, organism-based. The conditions noted are these: in vivo. Put shortly:
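Overnight-fasted male Wistar rats, 200–250 g, single 10 mg kg−1 p.o. in 0.3% sodium CMC; blood at 0, 0.5, 1, 2, 4, 8, 16, 24 h into heparin tubes; plasma MeOH-extracted, HPLC (MeOH:H2O 85:15, 254 nm) against calibration curve; extravascular non-compartmental analysis; mean ± SD (n = 3).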

Data set [16] can be described thus: Toxicity in wild-type Drosophila assessed as lethal dose administered orally via food to female and male flies and measured in F1 generation flies after 15 days. Type of data set: organism-based. The settings on record: both, in vivo, route po, time 15 day, read-out: LD50. An outline of the steps:
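Wild-type Oregon R+ flies (10 virgin females and males) were crossed on standard food containing 1, 10, 50, 100 or 200 μM compound and kept at 24 ± 1 °C. The F1 generation was followed for 15 days, scoring percent adult eclosion against an untreated control. LD50 was derived from the eclosion data, with Dunnett's test.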

In another data set the test system is Drosophila. Description: Toxicity in wild-type Drosophila assessed as eclosion rate at 50 uM, po via food to female and male flies and measured in F1 generation flies after 15 days. It is filed as organism-based. The settings on record: in vivo, 360 h, time 15 day. Put shortly: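 Ten virgin female and male Oregon R+ flies crossed on food containing compound (1, 10, 50, 100 or 200 μM), held at 24 ± 1 °C; F1 generation followed 15 days; percent eclosion versus untreated controls; Dunnett's multiple comparisons.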

This is an account of results in ChEMBL document CHEMBL6134766, “Design, synthesis, and evaluation of benzhydrylpiperazine-based novel dual COX-2/5-LOX inhibitors with anti-inflammatory and anti-cancer activity” (RSC Med Chem, 2025).

Activity calls are given as the source filed them. The calls are words filed in the database; no cut-off is given here.

Take `O=[N+]([O-])c1ccc(-c2nnc(CN3CCN(C(c4ccccc4)c4ccc(Cl)cc4)CC3)o2)cc1` (stereo unspecified): the outcome with Gastric mucosa [1], with Gastric mucosa [12] and with Rattus norvegicus [14] was Active. The Activity is 4.57 mm in the data set with Rattus norvegicus [2]; 55.22% in the data set on Rattus norvegicus [4]; “Non-toxic” in data set [6]; 3.44 mm with Rattus norvegicus [8]; “Non-toxic” in [9]; “Non-toxic” in [10]. The values for the Activity result (in [11]; with Rattus norvegicus [13]) were “Non-toxic” and 4.22 mm, respectively. Besides, the UI is 3.125 in data set [3] and 9.37 in [5]. In addition, 9.16 µM corresponded to half-maximal inhibition in data set [7] (IC50).

In the case of `Clc1ccc(-c2nnc(CN3CCN(C(c4ccccc4)c4ccc(Cl)cc4)CC3)o2)cc1` (stereo unspecified), the result with Gastric mucosa [1], in the data set with Gastric mucosa [12] and with Rattus norvegicus [14] was Active. For the same compound, the Activity in the data set on Rattus norvegicus [2] is reported as 4.18 mm; in the data set on Rattus norvegicus [4] it was 56.12%; in data set [6], “Non-toxic”; in the data set with Rattus norvegicus [8] it was 3.21 mm; in data set [9] it was “Non-toxic”; in data set [10] it was “Non-toxic”. Besides, the values for the Activity result (in data set [11]; in the data set on Rattus norvegicus [13]; with Drosophila) were “Non-toxic”, 3.98 mm and > 70%, respectively. Besides, the UI in [3] is 2.083; in [5] it was 1.875. Besides, half-maximal inhibition in [7] (IC50) was put at 7.87 µM. Also, the Tmax in data set [15] came to 3 h. Moreover, in data set [16], the LC50 at 360 h came to 100 µM.
